Results: ChEMBL document CHEMBL5724801, “EUbOPEN Chemogenomics Library - Multiplex” (2024)
Values joined by “and” are separate entries in the source; they are usually repeats but may differ in a detail not shown here. Identical values can stand only once.

Test system: HEK-293T
Assay: Multiplex assay against HEK293T
Format: toxicity, cell-based
Conditions: human
In short: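 Live cells were stained at seeding with Hoechst33342, BioTracker Green Microtubule Cytoskeleton Dye, MitoTracker Red and Annexin V Alexa Fluor 680, then imaged on a CQ1 microscope at 37°C and 5% CO2 after compound addition. CellPathfinder machine-learning gating split cells into Hoechst high-intensity objects or normal cells. Normal cells were split into healthy, pyknosed or fragmented nuclei, and pyknosed cells into mitotic or apoptotic. Tubulin, mitochondrial-mass and membrane-permeability phenotypes are per cents of healthy-nucleus cells.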

[1] = 12 h, 1 µM, compound concentration 1 uM
[2] = 12 h, 10 µM, compound concentration 10 uM
[3] = 24 h, 1 µM, compound concentration 1 uM
[4] = 24 h, 10 µM, compound concentration 10 uM
[5] = 48 h, 1 µM, compound concentration 1 uM
[6] = 48 h, 10 µM, compound concentration 10 uM

CCCN1CCC[C@@H]2Cc3n[nH]cc3C[C@H]21.Cl [QUINPIROLE HYDROCHLORIDE]
Population Apoptotic (%) [1]: 32% and 63%
Population Fragmented Nuclei (%) [1]: 6% and 4%
Population Healthy Nuclei (%) [1]: 84% and 82%
Population Hoechst High Intensity Objects (%) [1]: 6% and 3%
Population Membrane Permeable-Phenotype (%) [1]: 0%
Population Mitochondria Different-Phenotype (%) [1]: 37% and 67%
Population Mitotic Cells (%) [1]: 67% and 36%
Population Normal (%) [1]: 93% and 96%
Population Pyknosed Nuclei (%) [1]: 9% and 12%
Population Tubulin-Different-Phenotype (%) [1]: 22% and 26%
Total Cell Count [1]: 447 and 294
Population Apoptotic (%) [2]: 55% and 46%
Population Fragmented Nuclei (%) [2]: 11% and 5%
Population Healthy Nuclei (%) [2]: 72% and 78%
Population Hoechst High Intensity Objects (%) [2]: 9% and 5%
Population Membrane Permeable-Phenotype (%) [2]: 0%
Population Mitochondria Different-Phenotype (%) [2]: 53% and 69%
Population Mitotic Cells (%) [2]: 44% and 53%
Population Normal (%) [2]: 90% and 94%
Population Pyknosed Nuclei (%) [2]: 15% and 16%
Population Tubulin-Different-Phenotype (%) [2]: 40% and 26%
Total Cell Count [2]: 381 and 312
Population Apoptotic (%) [3]: 30% and 29%
Population Fragmented Nuclei (%) [3]: 12% and 8%
Population Healthy Nuclei (%) [3]: 79% and 81%
Population Hoechst High Intensity Objects (%) [3]: 3% and 2%
Population Membrane Permeable-Phenotype (%) [3]: 0%
Population Mitochondria Different-Phenotype (%) [3]: 17% and 37%
Population Mitotic Cells (%) [3]: 70%
Population Normal (%) [3]: 96% and 97%
Population Pyknosed Nuclei (%) [3]: 8% and 9%
Population Tubulin-Different-Phenotype (%) [3]: 14% and 16%
Total Cell Count [3]: 600 and 390
Population Apoptotic (%) [4]: 45% and 43%
Population Fragmented Nuclei (%) [4]: 10% and 7%
Population Healthy Nuclei (%) [4]: 77% and 78%
Population Hoechst High Intensity Objects (%) [4]: 4% and 2%
Population Membrane Permeable-Phenotype (%) [4]: 0%
Population Mitochondria Different-Phenotype (%) [4]: 38% and 43%
Population Mitotic Cells (%) [4]: 54% and 56%
Population Normal (%) [4]: 95% and 97%
Population Pyknosed Nuclei (%) [4]: 11% and 13%
Population Tubulin-Different-Phenotype (%) [4]: 27% and 13%
Total Cell Count [4]: 529 and 406
Population Apoptotic (%) [5]: 21% and 33%
Population Fragmented Nuclei (%) [5]: 16% and 11%
Population Healthy Nuclei (%) [5]: 76% and 84%
Population Hoechst High Intensity Objects (%) [5]: 1% and 2%
Population Membrane Permeable-Phenotype (%) [5]: 1%
Population Mitochondria Different-Phenotype (%) [5]: 9% and 19%
Population Mitotic Cells (%) [5]: 78% and 66%
Population Normal (%) [5]: 98%
Population Pyknosed Nuclei (%) [5]: 6% and 4%
Population Tubulin-Different-Phenotype (%) [5]: 10% and 8%
Total Cell Count [5]: 1105 and 649
Population Apoptotic (%) [6]: 40% and 33%
Population Fragmented Nuclei (%) [6]: 15% and 13%
Population Healthy Nuclei (%) [6]: 78% and 80%
Population Hoechst High Intensity Objects (%) [6]: 2% and 1%
Population Membrane Permeable-Phenotype (%) [6]: 1% and 0%
Population Mitochondria Different-Phenotype (%) [6]: 23% and 28%
Population Mitotic Cells (%) [6]: 59% and 66%
Population Normal (%) [6]: 97% and 98%
Population Pyknosed Nuclei (%) [6]: 6%
Population Tubulin-Different-Phenotype (%) [6]: 15% and 13%
Total Cell Count [6]: 772 and 654

O=C(NCCN1CCC(n2c(=O)[nH]c3cc(Cl)ccc32)CC1)c1ccc(F)cc1 [HALOPEMIDE]
Population Apoptotic (%) [1]: 46% and 43%
Population Fragmented Nuclei (%) [1]: 5%
Population Healthy Nuclei (%) [1]: 81% and 79%
Population Hoechst High Intensity Objects (%) [1]: 7% and 10%
Population Membrane Permeable-Phenotype (%) [1]: 0%
Population Mitochondria Different-Phenotype (%) [1]: 54% and 62%
Population Mitotic Cells (%) [1]: 53% and 56%
Population Normal (%) [1]: 92% and 89%
Population Pyknosed Nuclei (%) [1]: 13% and 15%
Population Tubulin-Different-Phenotype (%) [1]: 42% and 29%
Total Cell Count [1]: 334 and 373
Population Apoptotic (%) [2]: 39% and 65%
Population Fragmented Nuclei (%) [2]: 5% and 6%
Population Healthy Nuclei (%) [2]: 74% and 72%
Population Hoechst High Intensity Objects (%) [2]: 14% and 13%
Population Membrane Permeable-Phenotype (%) [2]: 0% and 1%
Population Mitochondria Different-Phenotype (%) [2]: 76% and 84%
Population Mitotic Cells (%) [2]: 60% and 34%
Population Normal (%) [2]: 85% and 86%
Population Pyknosed Nuclei (%) [2]: 20% and 21%
Population Tubulin-Different-Phenotype (%) [2]: 68% and 59%
Total Cell Count [2]: 460 and 319
Population Apoptotic (%) [3]: 40%
Population Fragmented Nuclei (%) [3]: 7% and 9%
Population Healthy Nuclei (%) [3]: 79%
Population Hoechst High Intensity Objects (%) [3]: 3% and 6%
Population Membrane Permeable-Phenotype (%) [3]: 1% and 0%
Population Mitochondria Different-Phenotype (%) [3]: 35% and 37%
Population Mitotic Cells (%) [3]: 59%
Population Normal (%) [3]: 96% and 93%
Population Pyknosed Nuclei (%) [3]: 12% and 11%
Population Tubulin-Different-Phenotype (%) [3]: 24% and 21%
Total Cell Count [3]: 471 and 508
Population Apoptotic (%) [4]: 27% and 64%
Population Fragmented Nuclei (%) [4]: 8% and 9%
Population Healthy Nuclei (%) [4]: 72% and 70%
Population Hoechst High Intensity Objects (%) [4]: 8%
Population Membrane Permeable-Phenotype (%) [4]: 1% and 0%
Population Mitochondria Different-Phenotype (%) [4]: 63% and 78%
Population Mitotic Cells (%) [4]: 72% and 35%
Population Normal (%) [4]: 91%
Population Pyknosed Nuclei (%) [4]: 19% and 20%
Population Tubulin-Different-Phenotype (%) [4]: 64% and 62%
Total Cell Count [4]: 580 and 361
Population Apoptotic (%) [5]: 30% and 28%
Population Fragmented Nuclei (%) [5]: 13%
Population Healthy Nuclei (%) [5]: 79%
Population Hoechst High Intensity Objects (%) [5]: 1% and 3%
Population Membrane Permeable-Phenotype (%) [5]: 1% and 0%
Population Mitochondria Different-Phenotype (%) [5]: 21%
Population Mitotic Cells (%) [5]: 69% and 71%
Population Normal (%) [5]: 98% and 96%
Population Pyknosed Nuclei (%) [5]: 6% and 7%
Population Tubulin-Different-Phenotype (%) [5]: 16% and 10%
Total Cell Count [5]: 841 and 675
Population Apoptotic (%) [6]: 37% and 60%
Population Fragmented Nuclei (%) [6]: 14%
Population Healthy Nuclei (%) [6]: 72% and 74%
Population Hoechst High Intensity Objects (%) [6]: 8% and 6%
Population Membrane Permeable-Phenotype (%) [6]: 1%
Population Mitochondria Different-Phenotype (%) [6]: 57% and 64%
Population Mitotic Cells (%) [6]: 62% and 40%
Population Normal (%) [6]: 91% and 93%
Population Pyknosed Nuclei (%) [6]: 12% and 11%
Population Tubulin-Different-Phenotype (%) [6]: 55%
Total Cell Count [6]: 706 and 531

CC(C)CNc1nc(N2CCN(CC3CCCOC3)CC2)ncc1C(=O)NCc1ccccc1 (centres undefined)
Population Apoptotic (%) [1]: 11.7% and 11.21%
Population Fragmented Nuclei (%) [1]: 1.89% and 4.9%
Population Hoechst High Intensity Objects (%) [1]: 0.31% and 0%
Population Membrane Permeable-Phenotype (%) [1]: 0%
Population Mitotic Cells (%) [1]: 88.3% and 88.79%
Population Normal (%) [1]: 99.69% and 100%
Population Pyknosed Nuclei (%) [1]: 53.94% and 81.12%
Population Tubulin-Different-Phenotype (%) [1]: 13.57% and 25%
Total Cell Count [1]: 318 and 143
Population Apoptotic (%) [2]: 30.6% and 27.73%
Population Fragmented Nuclei (%) [2]: 4.29% and 5.11%
Population Hoechst High Intensity Objects (%) [2]: 1.06% and 0%
Population Membrane Permeable-Phenotype (%) [2]: 0%
Population Mitochondria Different-Phenotype (%) [2]: 23.53% and 63.64%
Population Mitotic Cells (%) [2]: 69.4% and 72.27%
Population Normal (%) [2]: 98.94% and 100%
Population Pyknosed Nuclei (%) [2]: 65.36% and 86.86%
Population Tubulin-Different-Phenotype (%) [2]: 85.88% and 81.82%
Total Cell Count [2]: 283 and 137
Population Apoptotic (%) [3]: 21.51% and 22.81%
Population Fragmented Nuclei (%) [3]: 1.41% and 5.26%
Population Hoechst High Intensity Objects (%) [3]: 0.2% and 0%
Population Membrane Permeable-Phenotype (%) [3]: 1.89% and 0%
Population Mitochondria Different-Phenotype (%) [3]: 30.6% and 36.67%
Population Mitotic Cells (%) [3]: 78.49% and 77.19%
Population Normal (%) [3]: 99.8% and 100%
Population Pyknosed Nuclei (%) [3]: 34.68% and 75%
Population Tubulin-Different-Phenotype (%) [3]: 28.71% and 13.33%
Population Apoptotic (%) [4]: 59.41% and 71.68%
Population Fragmented Nuclei (%) [4]: 4.91% and 5.67%
Population Hoechst High Intensity Objects (%) [4]: 0.61% and 0%
Population Membrane Permeable-Phenotype (%) [4]: 0%
Population Mitochondria Different-Phenotype (%) [4]: 72.86% and 75%
Population Mitotic Cells (%) [4]: 40.59% and 28.32%
Population Normal (%) [4]: 99.39% and 100%
Population Pyknosed Nuclei (%) [4]: 52.15% and 80.14%
Population Tubulin-Different-Phenotype (%) [4]: 90.71% and 75%
Total Cell Count [4]: 328 and 141
Population Apoptotic (%) [5]: 7.95% and 20.65%
Population Fragmented Nuclei (%) [5]: 1.03% and 6.84%
Population Healthy Nuclei (%) [5]: 83.45% and 44.74%
Population Hoechst High Intensity Objects (%) [5]: 0%
Population Membrane Permeable-Phenotype (%) [5]: 2.71% and 1.18%
Population Mitochondria Different-Phenotype (%) [5]: 49.88% and 61.18%
Population Mitotic Cells (%) [5]: 92.05% and 79.35%
Population Normal (%) [5]: 100%
Population Apoptotic (%) [6]: 64.8% and 78.16%
Population Fragmented Nuclei (%) [6]: 2.93% and 2.01%
Population Healthy Nuclei (%) [6]: 60.41% and 39.6%
Population Hoechst High Intensity Objects (%) [6]: 0.87% and 1.32%
Population Membrane Permeable-Phenotype (%) [6]: 0.97% and 3.39%
Population Mitochondria Different-Phenotype (%) [6]: 96.6% and 88.14%
Population Mitotic Cells (%) [6]: 35.2% and 21.84%
Population Normal (%) [6]: 99.13% and 98.68%
Population Pyknosed Nuclei (%) [6]: 36.66% and 58.39%
Population Tubulin-Different-Phenotype (%) [6]: 73.3% and 91.53%
Total Cell Count [6]: 344 and 151
